Among the data in ChEMBL document CHEMBL3102692 (Bioorg Med Chem Lett, 2014) are inhibition and IC50 values, retold here.

As a reminder, the inhibition is the percentage by which the read-out fell short of the control. The term IC50 denotes the point on the concentration scale where inhibition reaches its midpoint.

Molecules are shown by their SMILES. The source made the active and inactive calls. No cut-off for these calls is given here.

In experiment [1] the target is T1, Beta-secretase 1 (Homo sapiens, UniProt P56817). Kind of experiment: Inhibition of recombinant BACE1 (unknown origin) at 0.67 mM.
T1 sequence (P56817 whole entry): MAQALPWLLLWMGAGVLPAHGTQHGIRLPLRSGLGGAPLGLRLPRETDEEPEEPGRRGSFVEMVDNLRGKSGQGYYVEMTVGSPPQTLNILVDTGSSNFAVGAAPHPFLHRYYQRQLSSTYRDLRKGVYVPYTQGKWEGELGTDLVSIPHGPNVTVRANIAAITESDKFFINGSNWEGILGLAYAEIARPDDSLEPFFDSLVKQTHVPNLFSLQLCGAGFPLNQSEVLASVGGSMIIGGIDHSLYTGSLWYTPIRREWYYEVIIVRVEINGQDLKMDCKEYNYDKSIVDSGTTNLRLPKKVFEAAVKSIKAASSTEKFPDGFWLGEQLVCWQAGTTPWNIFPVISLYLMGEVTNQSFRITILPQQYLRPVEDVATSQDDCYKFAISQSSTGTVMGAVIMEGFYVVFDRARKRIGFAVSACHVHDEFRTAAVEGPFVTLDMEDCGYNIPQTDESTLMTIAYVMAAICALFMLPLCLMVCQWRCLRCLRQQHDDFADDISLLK
The target of experiment [2] is T1, Beta-secretase 1. Kind of experiment: Inhibition of recombinant BACE1 (unknown origin) at 1.3 mM. In short, it runs like this:
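Recombinant BACE1 was incubated with a synthetic dodecapeptide substrate carrying the Swedish-type BACE1 cleavage sequence, in 40 mM AcONa buffer (pH 4.0) with 10% glycerol, 10 mM DTT and 4 M NaCl. The reaction mixture was analysed by reversed-phase C18 HPLC using a 10–40% MeCN gradient over 30 min in aq 0.1% TFA. Inhibition was read from the decrease of the substrate.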

Experiment [3] deals with T1, Beta-secretase 1. Kind of experiment: Inhibition of recombinant BACE1 (unknown origin).
For experiment [4], the target named is T1, Beta-secretase 1. Kind of experiment: Non-competitive inhibition of recombinant BACE1 (unknown origin) by Lineweaver-Burk plot analysis.

Consider `COc1ccc(CCC(=O)C(C(C)C)C(O)CCc2ccc(OC)c(OC)c2)cc1OC` (stereo unspecified), for which, at Beta-secretase 1 [1], the inhibition was determined as 1%.
On to `COc1ccc(/C=C/C(=O)/C=C(O)/C=C/c2ccc(OC)c(OC)c2)cc1OC`, for which, at Beta-secretase 1 [1], the inhibition turned out to be 0%.
Still for that read-out and setting: to `O=C(/C=C(O)/C=C/c1cccnc1)/C=C/c1ccc(O)c(O)c1` belongs 21%; to `COCOc1ccc(/C=C/C(=O)/C=C(O)/C=C/c2ccc(OCOC)c(OC)c2)cc1OC`, 7%.
With `COc1cc(/C=C/C(=O)/C(=C(O)/C=C/c2ccc(O)c(OC)c2)C(C)C)ccc1O`, the inhibition at Beta-secretase 1 [1] was 6%.
On the same count and under the same terms, to `N#Cc1cccc(/C=C/C(O)=C/C(=O)/C=C/c2ccc(O)c(O)c2)c1` belongs 21%.
With `COCCOCOc1ccc(/C=C/C(=O)/C=C(O)/C=C/c2ccc(OCOCCOC)c(OC)c2)cc1OC`, at Beta-secretase 1 [2], the inhibition is 19%.
`O=C(/C=C(O)/C=C/c1ccccc1)/C=C/c1ccccc1`: the inhibition at Beta-secretase 1 [1] was found to be 1%.
On the same count and under the same terms, as for `COc1ccc(CCC(O)C(C(C)C)C(O)CCc2ccc(OC)c(OC)c2)cc1OC` (stereo unspecified), the figure is 9%.
With `COc1cc(CCC(=O)CC(O)CCc2ccc(O)c(OC)c2)ccc1O` (stereo unspecified), the inhibition on Beta-secretase 1 [2] worked out at 7%.
The same measure, in the same setting: as for `COCCOCOc1ccc(CCC(=O)/C=C(\O)CCc2ccc(OCOCCOC)c(OC)c2)cc1OC`, the figure is 17%.
For the compound `O=C(/C=C(O)/C=C/c1ccc[nH]1)/C=C/c1ccc(O)c(O)c1`, on Beta-secretase 1 [1], the inhibition was 30%.
For `COCCOCOc1ccc(/C=C/C(=O)/C=C(O)/C=C/c2ccc(O)c(OC)c2)cc1OC`, the inhibition at Beta-secretase 1 [2] worked out at 17%.
Still for that read-out and setting: to `COCCOCOc1ccc(CCC(=O)CC(O)CCc2ccc(OCOCCOC)c(OC)c2)cc1OC` (stereo unspecified) belongs 15%; to `COc1cc(/C=C/C(O)=C/C(=O)/C=C/c2ccc(O[Si](C)(C)C(C)(C)C)c(OC)c2)ccc1O`, 22%.
As to `COc1cc(/C=C/C(O)=C/C(=O)/C=C/c2ccc(O)cc2)ccc1O` [DEMETHOXYCURCUMIN], at Beta-secretase 1 [3], the concentration for half-maximal inhibition (IC50) worked out at 1600 µM. On Beta-secretase 1 [1], the inhibition came out at 35%.
For `COc1ccccc1/C=C/C(O)=C/C(=O)/C=C/c1ccc(O)c(O)c1` the same measures were 1400 µM and 47%.
`COc1ccc(CCCC(C(=O)CCc2ccc(OC)c(OC)c2)C(C)C)cc1OC` (stereo unspecified): the inhibition on Beta-secretase 1 [1] was 5%.
For `COc1ccc(/C=C/C(=O)/C(=C(O)/C=C/c2ccc(OC)c(OC)c2)C(C)C)cc1OC`, on Beta-secretase 1 [1], the inhibition was 4%.
In the case of `O=C(/C=C(O)/C=C/c1ccc(O)c(O)c1)/C=C/c1ccc(O)c(O)c1`, the IC50 on Beta-secretase 1 [3] was determined as 2200 µM. The inhibition on Beta-secretase 1 [1] was 25%.
Take `O=C(/C=C(O)/C=C/c1ccccc1O)/C=C/c1ccc(O)c(O)c1`: the inhibition result on Beta-secretase 1 [4] was “Active”. Besides, the IC50 on Beta-secretase 1 [3] was 250 µM. Besides, the inhibition on Beta-secretase 1 [1] was 100%.
`O=C(/C=C(O)/C=C/c1cccc(O)c1)/C=C/c1cccc(O)c1`: the inhibition at Beta-secretase 1 [1] came to 33%.
As for `COc1cc(CCC(=O)/C=C(\O)CCc2ccc(O)c(OC)c2)ccc1O`, the inhibition at Beta-secretase 1 [2] came to 7%.
With `O=C(/C=C(O)/C=C/c1ccccc1)/C=C/c1ccc(O)c(O)c1`, at Beta-secretase 1 [1], the inhibition amounted to 26%.
As for `O=C(/C=C(O)/C=C/c1cccc([N+](=O)[O-])c1)/C=C/c1ccc(O)c(O)c1`, at Beta-secretase 1 [3], the 50% inhibitory concentration (IC50) came out at 1800 µM. The inhibition on Beta-secretase 1 [1] was 18%.
In the case of `COCCOCOC(=C\C(=O)/C=C/c1ccc(OCOCCOC)c(OC)c1)/C=C/c1ccc(OCOCCOC)c(OC)c1`, the inhibition at Beta-secretase 1 [2] is 36%.
Regarding `COc1cc(/C=C/C(=O)/C=C(O)/C=C/c2ccc(Br)cc2)ccc1O`, on Beta-secretase 1 [1], the inhibition stood at 5%.
Still for that read-out and setting: to `O=C(/C=C(O)/C=C/c1ccc(O)cc1)/C=C/c1ccc(O)c(O)c1` belongs 18%.
In the case of `O=C(/C=C(O)/C=C/c1c[nH]c2ccccc12)/C=C/c1ccc(O)c(O)c1`, the IC50 on Beta-secretase 1 [3] amounted to 450 µM. Also, the inhibition at Beta-secretase 1 [1] is 71%.
